Measured values reported in ChEMBL document CHEMBL5108058 (J Med Chem, 2022).

How the values were obtained:
SARS-CoV-2 [1] = test: Antiviral activity against SARS-CoV-2-BetaCoV/belgium/GHB-03021/2020 infected in human Huh-7 cells assessed as reduction in cytopathic effect pre-infected with virus on day 0 followed by compound addition on day 1 and measured after 4 days post infection by MTT assay; format: functional, organism-based; conditions: Severe acute respiratory syndrome coronavirus 2, BetaCoV/belgium/GHB-03021/2020, Huh-7
[2] = Cmax in CD-1 mouse plasma at 100 mg/kg, po measured at 0.5 to 3 hrs; format: ADME, organism-based; design: time 0.5-3 hrs, dose 100 mg/kg, route po; conditions: in vivo
In short: (§1)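 Male CD-1 mice, 4 weeks old, given 100 mg/kg by intragastric gavage in DOPS liposomal formulation (1 mM DOPS final). Tail-vein blood sampled at 0.5, 1 and 3 h; terminal heart blood, BALF and lungs at 5 h. EDTA plasma kept at −80 °C until analysis; parameters by non-compartmental analysis.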

[3] = Cmax in CD-1 mouse Epithelial lining fluid at 25 mg/kg, INH using nebulizer measured at 0.25 to 24 hrs; format: ADME, organism-based; design: time lower 0.25 hrs, dose 25 mg/kg, time upper 24 hrs, route inh; conditions: in vivo, inhaled_or_intranasal
In short: (§2)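 Male outbred CD-1 mice, 4 weeks old. Compound in a DOPS liposomal formulation (1 mM DOPS final), 25 mg/kg by nebulizer inhalation. Mice euthanized at 0.25, 0.5, 1, 2, 4, 8 and 24 h for heart blood (EDTA plasma), bronchoalveolar lavage and lung homogenate. ELF levels derived from BALF by urea method; non-compartmental PK analysis.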

[4] = Cmax in CD-1 mouse BALF at 25 mg/kg, INH using nebulizer measured at 5 hrs; format: ADME, organism-based, Bronchoalveolar lavage; design: time 5 hrs, dose 25 mg/kg, route inh; conditions: in vivo, inhaled_or_intranasal
[5] = Cmax in CD-1 mouse lung at 25 mg/kg, INH using nebulizer measured at 0.25 to 24 hrs; format: ADME, organism-based; design: dose 25 mg/kg, time 0.25-24 hrs, route inh; conditions: inhaled or intranasal; in short: as §2
[6] = Tmax in CD-1 mouse plasma at 25 mg/kg, INH using nebulizer measured at 0.25 to 24 hrs; format: ADME, organism-based; conditions: in vivo, inhaled_or_intranasal, time 0.25-24 hrs; in short: as §2
[7] = MRT in CD-1 mouse plasma at 100 mg/kg, po measured at 0.5 to 3 hrs; format: ADME, organism-based; conditions: in vivo, time 0.5-3 hrs; in short: as §1
Vero C1008 = test: Cytotoxicity against African green monkey Vero E6 cells assessed as reduction in cell viability; format: toxicity, cell-based; conditions: chlorocebus sabaeus
In short: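 VeroE6-eGFP cells maintained in DMEM with 10% FBS and G418. Compound toxicity measured without virus by standard MTS assay in parallel with the antiviral test. At least two independent dose–response curves.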

[8] = Observed apparent volume of distribution in CD-1 mouse plasma at 100 mg/kg, po measured at 0.5 to 3 hrs; format: ADME, organism-based; conditions: in vivo, time 0.5-3 hrs; in short: as §1
[9] = AUC (0 to t) in CD-1 mouse BALF at 25 mg/kg, INH using nebulizer measured at 5 hrs; format: ADME, organism-based, Bronchoalveolar lavage; design: dose 25 mg/kg, time 5 hrs, route inh; conditions: in vivo, inhaled_or_intranasal
SARS-CoV-2 [10] = test: Antiviral activity against SARS-CoV-2-alphaB.1.1.7 infected in human A549 cells expressing ACE2 and TMPRSS2 assessed as reduction in cytopathic effect pre-infected with virus on day 0 followed by compound addition on day 1 and measured after 4 days post infection by MTS assay; format: functional, organism-based; conditions: Severe acute respiratory syndrome coronavirus 2, alphaB.1.1.7, A549
[11] = AUC (0 to t) in CD-1 mouse plasma at 100 mg/kg, po measured at 0.5 to 3 hrs; format: ADME, organism-based; design: time lower 0.5 hrs, dose 100 mg/kg, time upper 3 hrs, route po; conditions: in vivo; in short: as §1
[12] = AUC (0 to t) in CD-1 mouse plasma at 25 mg/kg, INH using nebulizer measured at 0.25 to 24 hrs; format: ADME, organism-based; design: time lower 0.25 hrs, dose 25 mg/kg, time upper 24 hrs, route inh; conditions: in vivo, inhaled_or_intranasal; in short: as §2
SARS-CoV-2 [13] = test: Antiviral activity against SARS-Cov2 […] infected in Calu-3 cells assessed as reduction in viral particle release measured after 24 hrs; format: functional, organism-based; conditions: Severe acute respiratory syndrome coronavirus 2, Calu-3, 24 h
[14] = AUC (0 to t) in CD-1 mouse Epithelial lining fluid at 25 mg/kg, INH using nebulizer measured at 0.25 to 24 hrs; format: ADME, organism-based; design: time upper 24 hrs, dose 25 mg/kg, time lower 0.25 hrs, route inh; conditions: in vivo, inhaled_or_intranasal; in short: as §2
[15] = Apparent oral clearance in CD-1 mouse plasma at 25 mg/kg, INH using nebulizer measured at 0.25 to 24 hrs; format: ADME, organism-based; conditions: time 0.25-24 hrs; in short: as §2
[16] = Cmax in CD-1 mouse plasma at 25 mg/kg, INH using nebulizer measured at 0.25 to 24 hrs; format: ADME, organism-based; design: dose 25 mg/kg, time 0.25-24 hrs, route inh; conditions: in vivo, inhaled_or_intranasal; in short: as §2
[17] = Oral bioavailability in CD-1 mouse at 100 mg/kg measured at 0.5 to 3 hrs; format: ADME, organism-based; conditions: in vivo, time 0.5-3 hrs; in short: as §1
[18] = Half life in CD-1 mouse plasma at 100 mg/kg, po measured at 0.5 to 3 hrs; format: ADME, organism-based; conditions: in vivo, time 0.5-3 hrs; in short: as §1
SARS-CoV-2 [19] = test: Antiviral activity against SARS-CoV-2-GHB-03021/2020 infected in African green monkey Vero E6 cells assessed as reduction in cytopathic effect pre-infected with virus on day 0 followed by compound addition on day 1 and measured after 4 days post infection in presence of CP-100356 by MTS assay; format: functional, organism-based; conditions: Severe acute respiratory syndrome coronavirus 2, GHB-03021/2020, Vero C1008
[20] = Observed apparent volume of distribution in CD-1 mouse plasma at 25 mg/kg, INH using nebulizer measured at 0.25 to 24 hrs; format: ADME, organism-based; conditions: in vivo, inhaled_or_intranasal, time 0.25-24 hrs; in short: as §2
[21] = Tmax in CD-1 mouse plasma at 100 mg/kg, po measured at 0.5 to 3 hrs; format: ADME, organism-based; conditions: in vivo, time 0.5-3 hrs; in short: as §1
SARS-CoV-2 [22] = test: Antiviral activity against SARS-Cov2 […] infected in Calu-3 cells assessed as viral plaque reduction; format: functional, organism-based; conditions: Severe acute respiratory syndrome coronavirus 2, Calu-3

CC(C)(C)OC(=O)Nc1cccn([C@@H](CC2CC2)C(=O)N[C@@H](C[C@@H]2CCNC2=O)C(=O)C(=O)NCc2ccccc2)c1=O
EC50 (SARS-CoV-2 [1]): 3400 nM | Cmax [2]: 357 ng/mL | Cmax [3]: 433520 ng/mL | Cmax [4]: 2330.33 ng/mL | Cmax [5]: 262000 ng/g | Tmax [6]: 0.33 h | MRT [7]: 2.57 h | CC50 (Vero C1008): > 100000 nM | Vz/F [8]: 131.34 L/kg | AUCt [9]: 5.1622 µg·h/mL | EC50 (SARS-CoV-2 [10]): 840 nM | AUCt [11]: 1.06149 µg·h/mL | AUCt [12]: 2.89663 µg·h/mL | EC50 (SARS-CoV-2 [13]): 2400 nM | AUCt [14]: 1042.34 µg·h/mL | CL/F [15]: 83.9 mL/min/kg | Cmax [16]: 236.47 ng/mL | bioavailability [17]: 17% | t1/2 [18]: 1.3 h | EC50 (SARS-CoV-2 [19]): 1300 nM | Vz/F [20]: 141.07 L/kg | Tmax [21]: 2.5 h

CC(C)(C)OC(=O)Nc1cccn(C(CC2CC2)C(=O)N[C@@H](C[C@@H]2CCNC2=O)C(=O)C(=O)NCc2ccccc2)c1=O (mixture of isomers)
EC50 (SARS-CoV-2 [22]): 4000 nM
